In publication PMC4310013 (Chemical Science, 2014):
Entries after “also recorded” stand apart in the source; their conditions may differ.

How the values were obtained:
[1] = Pharmacokinetic studies in C57BL/6 mice; type: in vivo; conditions: male, C57BL/6, mouse, brain, intraperitoneal
[2] = Brain tissue binding assay; type: in vitro ADME
[3] = test system: mouse forebrain primary neuronal cultures; assay: Neuronal histone acetylation assay; type: cell-based; conditions: 10 μM, 24 h, relative to vehicle
Outline: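 Primary mouse forebrain neurons were treated on culture day 13 for 24 h at 10 μM, then formaldehyde-fixed. They were stained with anti-AcH3K9 or anti-AcH4K12 and a green fluorescent secondary, and fluorescence was read by microcytometer. Read-out was the percentage of cells above a baseline threshold set in DMSO-treated cells. Two experiments in triplicate from separate dissections and cultures.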

[4] = test system: CK-p25 mice; assay: Context-dependent fear conditioning in CK-p25 mice; type: in vivo, mouse; conditions: 1 mg/kg i.p. daily for 10 days
Outline: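 CK-p25 male mice induced at 3 months of age for 6 weeks for forebrain p25 expression; p25-lacking heterozygous littermates as controls. Test compound in 5% DMSO, then 30% Cremophor/65% saline, given i.p. daily for 10 days before behaviour; vehicle without compound. Training: 3 min habituation, two 2 s 0.8 mA shocks 30 s apart, 15 s more. Freezing scored on 3 min context re-exposure 24 h later. Mean ± SEM; ANOVA/Tukey or one-tailed t test.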

[5] = test system: hippocampal CA1 neurons of CK-p25 mice; assay: Immunohistochemistry of H4K12 acetylation in hippocampal CA1 neurons; type: in vivo, mouse; conditions: after 10 day treatment, compared to vehicle treated group
Outline: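 Hippocampal tissue from CK-p25 mice given test compound or vehicle i.p. daily for 10 days. Coronal 40 μm slices were permeabilised in 0.1% Triton X-100, blocked, and incubated overnight with acetyl-histone antibody in 0.3% Triton X-100/10% FBS in PBS. Fluorescent secondary and Hoechst nuclear stain followed. Confocal images at identical settings. Mean signal in 20–40 non-apoptotic cells per condition was scored blind. Mean ± SEM.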

[6] = test system: CK-p25 mice; assay: Tolerability on daily dosing in CK-p25 mice; type: in vivo, mouse
Outline: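 Induced CK-p25 mice were given test compound i.p. daily for 10 days, dissolved in 5% DMSO then diluted in 30% Cremophor/65% physiological saline and prepared immediately before injection. Mortality and toxicity were noted over the treatment period.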

[7] = test system: wild-type male C57BL/6 mice; assay: Tolerability on daily dosing in wild-type mice; type: in vivo, mouse; conditions: 30 mg/kg daily for 10 consecutive days

For `CC(=O)NC1CCN(C(=O)Nc2cc(-c3cccs3)ccc2N)CC1` [BRD3227], the Kp [1] was 0.01.
For `Nc1ccc(-c2ccncc2)cc1NC(=O)N1CCCC1` [BRD6688], the Kp [1] was 0.26, the fraction unbound [2] was 0.54 and the AcH3K9 acetylation change [3] was “significant increases”. For the same molecule, the AcH4K12 acetylation change [3] was “significant increases”, the “contextual fear conditioning, freezing” value [4] was “rescued the memory defects; also recorded: restored the freezing response to normal levels” and the “H4K12 acetylation in hippocampal CA1 neurons” value [5] was “increased H4K12 acetylation”. For the same molecule, the toxicity ([6]; 1 mg/kg, CK-p25 mice) was “No toxicity was observed”, the mortality ([6]; 10 mg/kg, over 10 day treatment, single study, unknown cause) was 5 out of 10 and the toxicity [7] was “No toxicity was observed”.
